Reference: paper PMC3896217 (Biochemistry, 2013)

Molecular target: T1, B31 DBPA (Borreliella burgdorferi, UniProt O50917)
T1 sequence (O50917 24-191): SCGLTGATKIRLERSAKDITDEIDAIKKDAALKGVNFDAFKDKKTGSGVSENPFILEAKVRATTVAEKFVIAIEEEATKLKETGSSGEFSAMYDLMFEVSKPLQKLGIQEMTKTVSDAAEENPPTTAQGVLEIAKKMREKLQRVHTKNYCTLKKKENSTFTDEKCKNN
Assay: NMR control titration for non-specific TEMPO-DBPA interactions
Format: binding, Borrelia burgdorferi
Settings: similar protein-to-ligand ratios as TEMPO-labeled heparin dp6
How it was run: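 Samples of 400 μL held 150 to 200 μM ¹⁵N-labelled B31 WT DBPA in 50 mM NaH₂PO₄, pH 6.5, 150 mM NaCl. The DBPA construct was a His-tagged fusion expressed in E. coli BL21(DE3) in M9 medium, Ni-affinity purified and cleaved with USP2. Amide ¹H transverse relaxation was measured with delays of 1, 4.5, 8, 11.5, 15 and 18.5 ms.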

SMILES: CC1(C)CC(N)CC(C)(C)N1[O] [4-amino-TEMPO]
- changes in transverse relaxation rates of the protein: no significant changes
